Bioassay records as filed in PubChem.
Sampled rows, rich in hits. Any-hit rate of the full collection: about 2.4%.
Rpn11 inh – inhibitors of human proteasome Rpn11; human 26S proteasome, Ub4-pepOG fluorescence polarization; 20S core pre-blocked with epoxomicin; inhibition, % at 20 µM; actives 0.59% (n = 360,000); O00487; AID 588493;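 active = inhibition at 20 µM, scaled to each plate's controls, above about 33%, limit read from the data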
Neddylation inh – cullin neddylation inhibition. TR-FRET cullin neddylation, biochemical. inhibition, % at 25 µM. actives 0.58% (n = 360,000); in the data active = inhibition above about 36%
CSN inh – CSN deneddylation inhibition | Q92905 | Purified CSN, SCF-Nedd8-OG deneddylation, fluorescence polarization | inhibition, % at 12.5 µM | actives 0.38% (n = 360,000) | AID 651999;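 active = pattern-corrected inhibition above about 35%, with an unprinted fluorescence ratio check between 0.5 and 1.5, limit read from the data, passing the limit was not always enough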;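 also: 0% = enzyme with substrate and 100% = substrate without enzyme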
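assay system = purified human Csn5 enzyme expressed in HEK293T cells | amount = 0.24 nM enzyme | buffer or medium = Tris/NaCl/DTT buffer, pH 7.5 | reagent = 10 nM SCFSkp2-Nedd8OG | compound = one concentration, 12.5 µM, 0.25% DMSO | times = 90 min reaction at room temperature | signal = FP | read-out basis = % inhibition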
TPT1 inhibitor – C. albicans TPT1 enzyme inhibition | inhibition, % at 5 µM | recombinant caTPT1, FP RNA substrate dephosphorylation | AID 1962 | actives 0.81% (n = 300,000);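 active = inhibition above the mean of all tested compounds plus 3 SD, set per screening campaign, cut at about 24% in these data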;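 also: plate controls were DMSO alone for no effect and ferristatin control at 100 nM for full effect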
Rin1-Abl PPI inh – human Rin1-Abl interaction inhibition. P00519+Q13671. TR-FRET Rin1/Abl binding, biochemical. inhibition, % at 7.35 µM. actives 0.4% (n = 360,000); in the data active = inhibition above about 5%, passing the limit was not always enough
HNF4A DNA FP – change in binding of human HNF4 alpha to DNA; activity change, % at 10 µM; P41235; HNF4a-FITC DNA binding, fluorescence polarization, 1 h; actives 0.3% (n = 360,000); in the data active = activity change above about 30%, passing the limit was not always enough
TPT1 inh confirm – TPT1 (C. albicans) inhibition, confirmation; actives 74% (n = 2,400); inhibition, % at 5 µM; AID 2149; recombinant caTPT1, fluorescence polarization, RNase T1 coupled; shares compounds with TPT1 inhibitor;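 active = inhibition above the primary screen limit, the mean inhibition of all tested compounds plus 3 SD, cut at about 25% in these data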
RNase T1 counter – blocks Aspergillus oryzae RNase T1, a TPT1 counter-screen | RNase T1 cleavage, fluorescence polarization, 1536-well | shares compounds with TPT1 inhibitor | AID 2153 | inhibition, % at 5 µM | actives 83% (n = 2,400);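 active = inhibition above the solvent-only control well mean plus 3 SD, limit set per screening run, cut at about 23% in these data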;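 also: plate controls were DMSO wells with enzyme for no effect and wells without RNase T1 for full effect; inhibitors block cleavage so intact labeled substrate keeps polarization high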
* = called active by the depositor; i = inactive; x = no result shown.

SMILES	Rpn11 inh	Neddylation inh	CSN inh	TPT1 inhibitor	Rin1-Abl PPI inh	HNF4A DNA FP	TPT1 inh confirm	RNase T1 counter
Cc1c(C#N)c(O)[nH]c(=O)c1N=Nc1ccc(S(N)(=O)=O)cc1	7	-53	0	25*	-3	7	14	26*
CCCc1nnc(SCC(=O)Nc2ccccc2Cl)n1CC1CCCO1 (configuration not stated)	4	0	-1	1	5	0	x	x
C/C(=N/Nc1ccc([N+](=O)[O-])cc1)c1ccc(C)cc1C	26	-12	3	26*	2	15	36*	47*
C/C=C(\C)C(=O)OC1[C@H](OC(C)=O)C2(CO)C(CC1(C)C)C1=CCC3C4(C)CCC(O[C@@H]5O[C@H](C(=O)O)[C@@H](O[C@@H]6O[C@H](CO)[C@@H](O)[C@H](O)[C@H]6O)[C@H](O)[C@H]5O[C@H]5O[C@H](CO)[C@@H](O)[C@H](O)[C@H]5O)[C@](C)(CO)C4CCC3(C)[C@]1(C)C[C@H]2O (some centres not stated)	6	3	0	x	3	2	x	x
CN(C)c1ccc(/C=C(\NC(=O)c2ccccc2)C(=O)N/N=C/c2ccc(C(=O)O)cc2)cc1	33	25	4	33*	-1	4	20	29*
COc1ccc(/C=C2\SC(=S)N(CCCC(=O)Nc3ccccn3)C2=O)cc1OC	25	-25	-7	32*	-6	16	53*	64*
O=C(CNC(=O)c1ccccc1Br)Nc1cccc(S(=O)(=O)Nc2ccccc2Cl)c1	1	-13	-2	x	2	5	x	x
O=C(/C=C/N1CCOCC1)c1cc2ccccc2o1	2	-12	1	26*	-2	-1	3	9
Cc1ccc(S(=O)(=O)NCC(=O)OCC(=O)N(C)C2CCS(=O)(=O)C2)cc1 (configuration not stated)	1	0	-4	-1	1	-2	x	x
CCOC(=O)CCCCC(=O)c1[nH]c(=O)[nH]c1CSc1nnc2c3cc(Br)ccc3n(C)c2n1	x	x	x	-1	x	x	x	x
Cc1ccc(OCC(=O)Nc2ccc(S(=O)(=O)Nc3ccccn3)cc2)c(C)c1	-1	-3	-4	36*	-4	-3	3	6
CNC(=S)N1CCN(c2c(F)cc3c(=O)c(C(=O)O)cn(C4CC4)c3c2OC)CC1C (configuration not stated)	-4	x	-3	3	1	2	x	x
O=C1NC(=S)SC1=Cc1ccccc1Cl	10	0	4	x	5	20	x	x
N#C/C(=C/c1ccc(-c2ccccc2)o1)c1nc(-c2cccs2)cs1	x	-19	63	131*	0	17	124*	114*
N#CC1=C(N)OC2=C(CC/C2=C\c2ccccc2)C1c1ccccc1 (configuration not stated)	x	29	35	83*	0	20	85*	88*
CCC(C)Nc1nc(CN2CCOCC2)nc2sc3c(c12)CCC3 (configuration not stated)	14	36	8	0	2	1	x	x
CC(=O)C1=C(C)OC(N)=C(C#N)C1c1cc([N+](=O)[O-])ccc1Cl (configuration not stated)	-1	-13	1	3	-1	1	x	x
COc1ccc(CCNC(=O)C2=CC=CN3CCS(=O)(=O)N=C23)cc1	-1	23	-3	x	-3	-4	x	x
O=C(N/N=C/c1ccc(OC(=O)c2cccc(Br)c2)cc1)c1cccnc1	6	-11	5	0	3	-1	x	x
N#C/C(=C/c1ccc(-c2ccc(S(N)(=O)=O)cc2)o1)c1nc2ccccc2s1	x	-30	-95	73*	-5	107	41*	50*
CCN(CC)CCCNc1nc(CN2CCOCC2)nc2sc3c(c12)CCC3	-2	-1	-10	35*	1	-5	8	9
CCn1cnc2c1c(=O)n(CC(=O)NCC(C)C)c(=O)n2Cc1ccccc1	5	-4	3	-1	0	-2	x	x
O=c1oc2ccccc2c2oc3cc(O)c(O)cc3c12	1	x	13	-4	-3	-27	x	x
O=C(CSc1nc(-c2ccccc2)nc2c1CCCC2)N1CCOCC1	1	-20	3	56*	6	-4	28*	30*
Cc1noc(C)c1COc1ccc(C(=O)NCC(c2c(F)cccc2Cl)N(C)C)cc1 (configuration not stated)	-3	0	5	x	-2	2	x	x
